In the array DNA melting data of Ke et al. (doi:10.1101/2024.01.08.574731):

Experiments:
[1] = folding enthalpy; higher = less favourable; fluorescence melt of hairpins on a sequencing array, two-state fit; settings: sodium 0.088 M
Summary of the method: (§1)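 On a sequenced MiSeq flow cell, library hairpins with annealed Cy3 and quencher oligos were imaged for Cy3 fluorescence in 2.5 °C steps up to 60 °C, in 50 mM Na-HEPES pH 8.0, 25 mM NaCl. Normalisation used pre-quench Cy3 and control constructs. Bootstrapped two-state fits gave melting temperature and folding enthalpy, combined by inverse variance across four replicates and with fitted temperatures raised by 9.35 °C to match UV melts.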

[2] = melting temperature; fluorescence melt of hairpins on a sequencing array, two-state fit, raised by 9.35 °C to match UV melts; settings: sodium 0.088 M
Summary of the method: as §1

GATACTGGAAACAGCATC (((.(((....))).))) showed a folding enthalpy [1] of -27.5 kcal/mol and a Tm [2] of 34.2 °C.
GTGTGACGAAAGTCCCAC (((.(((....))).))) showed a folding enthalpy [1] of -25 kcal/mol and a Tm [2] of 50.5 °C.
With GTGATGCGAAAGCACAC (((.(((....)))))) the folding enthalpy [1] was -25.8 kcal/mol and the Tm [2] was 53.5 °C.
Work on GATCTCGGGGAGATC ((((((...)))))) yielded a folding enthalpy [1] of -30.2 kcal/mol and a Tm [2] of 54.3 °C.
In the case of GGAAGCGAAAGCTAGTCC ((((((....)))..))), the folding enthalpy [1] is reported as -9.98 kcal/mol and the Tm [2] is reported as 25.8 °C.
For GATCCGCCGCGGATC ((((((...)))))), the folding enthalpy [1] was -40.5 kcal/mol and the Tm [2] was 56.5 °C.
Work on GGGAACGAAAGTTACCCC ((((((....)))..))) yielded a folding enthalpy [1] of -20.2 kcal/mol and a Tm [2] of 53.4 °C.
For GACGGTGGAAACGCCGTC (((((.(....).))))), the folding enthalpy [1] was -37.7 kcal/mol and the Tm [2] was 62.9 °C.
Work on GCCCCCCGAAAGGGTGGC (((.(((....))).))) yielded a folding enthalpy [1] of -33.1 kcal/mol and a Tm [2] of 64.2 °C.
For GGGGATCGAAAGATACCC (((.(((....))).))), the folding enthalpy [1] was -43.2 kcal/mol and the Tm [2] was 62.3 °C.
In the case of GATAGCCGAAAGGCAATC (((.(((....))).))), the folding enthalpy [1] is reported as -19.1 kcal/mol and the Tm [2] is reported as 46 °C.
Sequence GCCTCGCGAAAGCTCGGC (((..((....))..))) has a folding enthalpy [1] of -26.6 kcal/mol and a Tm [2] of 46.4 °C.
In the case of GCTGGGCGAAAGCTGAGC (((..((....))..))), the folding enthalpy [1] is reported as -21 kcal/mol and the Tm [2] is reported as 49.3 °C.
With GGCGTCGAAAGACTCGCC ((((((....)))..))) the folding enthalpy [1] was -20.6 kcal/mol and the Tm [2] was 50.1 °C.
In the case of GAAAGCGAAAGCTGGTTC ((((((....)))..))), the folding enthalpy [1] is reported as -9.59 kcal/mol and the Tm [2] is reported as 29.3 °C.
Work on GATCAGCCTCCTGATC ((((((....)))))) yielded a folding enthalpy [1] of -34.4 kcal/mol and a Tm [2] of 49.1 °C.
GTTATAGGAAACTATAAC (((((((....))))))) showed a folding enthalpy [1] of -35.5 kcal/mol and a Tm [2] of 45.4 °C.
With GACCTACGAAAGTATGTC (((.(((....))).))) the folding enthalpy [1] was -33.4 kcal/mol and the Tm [2] was 41 °C.
Work on GCGAACGAAAGTTTTCGC ((((((....)))..))) yielded a folding enthalpy [1] of -26.6 kcal/mol and a Tm [2] of 44.1 °C.
GTTTGGGGAAACCTGAAC (((..((....))..))) gave a folding enthalpy [1] of -16 kcal/mol and a Tm [2] of 32 °C.
For GGCGCTCCGAAAGGAGCC (((..(((....)))))), the folding enthalpy [1] was -7.43 kcal/mol and the Tm [2] was 47.8 °C.
GCGGGGCGAAAGCTGCGC (((..((....))..))) gave a folding enthalpy [1] of -27.2 kcal/mol and a Tm [2] of 65.6 °C.
In the case of GCTCTGCGAAAGCGGCGC ((.(.((....)).).)), the folding enthalpy [1] is reported as -17.2 kcal/mol and the Tm [2] is reported as 50.5 °C.
For GCCCCAGGAAACCGGGAC (.(((.(....).))).), the folding enthalpy [1] was -16.3 kcal/mol and the Tm [2] was 31.1 °C.
With GATCTCCGACGAGATC ((((((....)))))) the folding enthalpy [1] was -38.1 kcal/mol and the Tm [2] was 50 °C.
For GGCTGGGGAAACCCGGTC (.(.(((....))).).), the folding enthalpy [1] was -28.5 kcal/mol and the Tm [2] was 46.1 °C.
For GGTATAGGAAACTATATC (.(((((....))))).), the folding enthalpy [1] was -17.1 kcal/mol and the Tm [2] was 31.2 °C.
Work on GGACTCCGAAAGGATTCC (((.(((....))).))) yielded a folding enthalpy [1] of -30.2 kcal/mol and a Tm [2] of 47 °C.
GTGGGACGAAAGTCCAC (((.(((....)))))) showed a folding enthalpy [1] of -13.2 kcal/mol and a Tm [2] of 55.9 °C.
With GGAGGCGGAAACACCTCC (((((.(....).))))) the folding enthalpy [1] was -39.4 kcal/mol and the Tm [2] was 50.1 °C.
In the case of GATCTGCCATCAGATC ((((((....)))))), the folding enthalpy [1] is reported as -46 kcal/mol and the Tm [2] is reported as 49.4 °C.
GTCTTTACGAAAGTAGAC (((..(((....)))))) showed a folding enthalpy [1] of -17.4 kcal/mol and a Tm [2] of 31.8 °C.
With GGCGACGAAAGTCATGCC ((((((....)))..))) the folding enthalpy [1] was -27.2 kcal/mol and the Tm [2] was 52.5 °C.
GATCCCACGAGGGATC ((((((....)))))) showed a folding enthalpy [1] of -34.5 kcal/mol and a Tm [2] of 63.5 °C.
